The text below walks through data of ChEMBL document CHEMBL3351671, “Synthesis and anticancer activity of (E)-2-benzothiazole hydrazones” (Eur J Med Chem, 2014).

Data set [1] can be described thus: Cytotoxicity against human HL60 cells after 72 hrs by MTT assay. It counts as functional, cell-based. The conditions noted are these: HL-60, 72 h. The method in brief:
(§1)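 Cells grown in DMEM with 10% fetal bovine serum, 2 mM glutamine, 100 U/mL penicillin and streptomycin at 37 °C under 5% CO₂. Compounds were dissolved in DMSO, diluted with water and incubated with cells for 72 h. Viability was read by MTT reduction to formazan. IC₅₀ with 95% confidence interval, triplicate experiments.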

The test system of another data set is MDA-MB-435. As to the kind of experiment: Cytotoxicity against human MDA-MB-435 cells after 72 hrs by MTT assay. The conditions noted are these: MDA-MB-435, 72 h. It counts as functional, cell-based. In short, it runs like this: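 Cells grown in DMEM with 10% fetal bovine serum, 2 mM glutamine, 100 U/mL penicillin and streptomycin at 37 °C under 5% CO₂. Compounds were dissolved in DMSO, diluted with water and incubated with cells for 72 h. […] Viability was read by MTT reduction to formazan. IC₅₀ with 95% confidence interval, triplicate experiments.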

The nature of data set [2]: Cytotoxicity against human HCT8 cells after 72 hrs by MTT assay. The class given is functional, cell-based. The conditions noted are these: HCT-8, 72 h. The method in brief:
as §1

A short description of data set [3]: Hemolytic toxicity in mouse erythrocytes assessed as induction of cell membrane disruption incubated for 30 mins by hemoglobin release based spectrophotometry. Further details: species or system Erythrocyte. In short, it runs like this: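 Erythrocytes were exposed to compounds (DMSO stock, water-diluted) for 30 min at room temperature, then centrifuged. Hemoglobin released into the supernatant was read at 540 nm. DMSO served as negative control and 1% Triton X-100 as positive control.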

For the next data set, the system named is MRC5. Kind of data set: Cytotoxicity against human MRC5 cells after 72 hrs by MTT assay. The class given is cell-based. The conditions noted are these: mrc5, 72 h.

In the case of `COc1cc(/C=N/Nc2nc3ccccc3s2)ccc1O`, the IC50 (in data set [1]; in the data set with MDA-MB-435; in data set [2]) was over 16.7 µM in each case. In addition, the EC50 at 30 min in data set [3] was over 200 µg/mL.
For `C(=N\Nc1nc2ccccc2s1)/c1ccc2c(c1)OCO2`, the figures for the IC50 (in data set [1]; in the data set on MDA-MB-435; in data set [2]) were 5.51 µM, over 16.8 µM and over 16.8 µM, respectively. Further, in data set [3], the EC50 at 30 min is over 200 µg/mL. The Activity result in the data set with MRC5 is “Non-toxic”.
For `Oc1ccc(/C=N/Nc2nc3ccccc3s2)cc1O`, the IC50 was 13.6 µM in data set [1], over 17.5 µM in the data set on MDA-MB-435 and over 17.5 µM in data set [2]. In addition, in data set [3], the EC50 at 30 min was over 200 µg/mL. Further, the Activity result in the data set on MRC5 is “Non-toxic”.
`O=[N+]([O-])c1ccc(O)c(/C=N/Nc2nc3ccccc3s2)c1`: the IC50 is 1.65 µM in data set [1], 14 µM in the data set with MDA-MB-435 and 13.5 µM in data set [2]. Besides, in data set [3], the EC50 at 30 min was over 200 µg/mL. Moreover, the Activity entry in the data set with MRC5 was “Non-toxic”.
Take `Clc1ccc(/C=N/Nc2nc3ccccc3s2)cc1`: the half-maximal inhibitory concentration (IC50) (in data set [1]; in the data set with MDA-MB-435; in data set [2]) was over 17.4 µM each time. In addition, the EC50 at 30 min in data set [3] is over 200 µg/mL.
For the compound `CN(C)c1ccc(/C=N/Nc2nc3ccccc3s2)cc1`, the IC50 (in data set [1]; with MDA-MB-435; in data set [2]) was over 16.9 µM in each case. Further, the EC50 at 30 min in data set [3] was over 200 µg/mL.
Take `O=C(O)c1ccccc1/C=N/Nc1nc2ccccc2s1`: the IC50 (in data set [1]; in the data set with MDA-MB-435; in data set [2]) was over 16.8 µM in each case. For the same compound, in data set [3], the EC50 at 30 min is over 200 µg/mL.
For `Clc1ccc(/C=N/Nc2nc3ccccc3s2)c(Cl)c1`, the IC50 (in data set [1]; with MDA-MB-435; in data set [2]) was over 15.5 µM in each case. In addition, the EC50 at 30 min in data set [3] was over 200 µg/mL.
Regarding `Fc1ccc(/C=N/Nc2nc3ccccc3s2)c(F)c1`, the IC50 (in data set [1]; with MDA-MB-435; in data set [2]) was over 17.3 µM each time. In data set [3], the EC50 at 30 min was over 200 µg/mL.
For the compound `Cc1ccc(/C=N/Nc2nc3ccccc3s2)c(C)c1`, the IC50 (in data set [1]; in the data set on MDA-MB-435; in data set [2]) was over 17.8 µM in each case. In addition, in data set [3], the EC50 at 30 min was over 200 µg/mL.
Take `COc1ccc(/C=N/Nc2nc3ccccc3s2)c(OC)c1`: the IC50 (in data set [1]; in the data set on MDA-MB-435; in data set [2]) was over 16 µM in each case. The EC50 at 30 min in data set [3] was over 200 µg/mL.
For `Brc1ccc(/C=N/Nc2nc3ccccc3s2)cc1`, the IC50 (in data set [1]; with MDA-MB-435; in data set [2]) was over 15.1 µM throughout. Besides, the EC50 at 30 min in data set [3] is over 200 µg/mL.
Consider `C(=N\Nc1nc2ccccc2s1)/c1ccc(-c2ccccn2)cc1`, for which the IC50 is 11.5 µM in data set [1], over 15.1 µM in the data set on MDA-MB-435 and over 15.1 µM in data set [2]. For the same compound, the EC50 at 30 min in data set [3] is over 200 µg/mL. Further, the Activity result in the data set on MRC5 was “Non-toxic”.
Turning to `Oc1cccc(/C=N/Nc2nc3ccccc3s2)c1O`, the results for the IC50 (in data set [1]; with MDA-MB-435; in data set [2]) were 0.35 µM, over 17.5 µM and 1.29 µM, respectively. Also, the EC50 at 30 min in data set [3] is over 200 µg/mL. Further, the Activity entry with MRC5 was “Non-toxic”.
For `Oc1ccc(O)c(/C=N/Nc2nc3ccccc3s2)c1` the same measures were 0.59 µM, 6.27 µM, 11.2 µM, over 200 µg/mL and “Non-toxic”.
As to `Oc1ccc(/C=N/Nc2nc3ccccc3s2)c(O)c1`, the IC50 in data set [1] is 1.89 µM; in the data set with MDA-MB-435, 14.4 µM; in data set [2], 3.43 µM. Also, the EC50 at 30 min in data set [3] is over 200 µg/mL. Also, the Activity result in the data set on MRC5 is “Non-toxic”.
Consider `Oc1ccc(/C=N/Nc2nc3ccccc3s2)cc1`, for which the IC50 in data set [1] is 4.6 µM; in the data set with MDA-MB-435, over 18.6 µM; in data set [2], over 18.6 µM. The EC50 at 30 min in data set [3] was over 200 µg/mL. In the data set with MRC5, the Activity result was “Non-toxic”.
On to `COc1cccc2c1C(=O)c1c(O)c3c(c(O)c1C2=O)C[C@@](O)(C(=O)CO)C[C@@H]3O[C@H]1C[C@H](N)[C@H](O)[C@H](C)O1` [DOXORUBICIN], for which, in data set [3], the EC50 at 30 min is over 200 µg/mL.
